Results published in ChEMBL document CHEMBL1151796, “Novel anticancer agents, kayeassamins C-I from the flower of Kayea assamica of Myanmar” (2008).

System: PANC-1
Assay: Cytotoxicity against human PANC1 cells in nutrient-deprived condition assessed as complete preferential cell death at 1 uM
Assay type: functional, cell-based
Details: TDE = time-dependent effect
How it was run: (§1)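 PANC-1 cells (2×10^4 per well, 24 h preculture in DMEM, 37 °C, 5% CO₂) were PBS-washed and exposed in NDM or DMEM for 3, 6, 9, 12 and 24 h. Morphology was checked by phase-contrast microscopy at 20×. Cells were then washed and given 2 h of 10% WST-8 in DMEM, with absorbance read at 450 nm. Viability was taken from the mean of three wells.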

SMILES | Activity
CC[C@H](O)c1cc(=O)oc2c(C/C=C(\C)CCC=C(C)C)c(O)c(C(=O)CC(C)C)c(O)c12 [KAYEASSAMIN D] | tde

System: PANC-1
Assay: Cytotoxicity against human PANC1 cells in nutrient-deprived condition assessed as preferential cell death within 3 hrs
Assay type: functional, cell-based
Details: not given
How it was run: as §1

SMILES | Activity
CCCC(=O)c1c(O)c(CC=C(C)C)c2oc(=O)cc([C@@H](O)CC)c2c1O [KAYEASSAMIN E] | Dose-dependent effect

Same assay, conditions: TDE = time-dependent effect

SMILES | Activity
CC[C@H](O)c1cc(=O)oc2c(CC=C(C)C)c(O)c(C(=O)CC(C)C)c(O)c12 [KAYEASSAMIN G] | tde

System: PANC-1
Assay: Cytotoxicity against human PANC1 cells in nutrient-deprived condition
Assay type: functional
Details: not given
How it was run: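 PANC-1 cells seeded at 2×10^4 per well, grown 24 h in DMEM at 37 °C, 5% CO₂, PBS-washed, then switched to nutrient-deprived medium (NDM) or DMEM with serial dilutions of pure compounds (1–256 µM). Incubated 24 h, washed, then 2 h with DMEM containing 10% WST-8 and read at 450 nm. Endpoint reported as PC₁₀₀.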

SMILES | Cytotoxicity [µM]
CCCC(=O)c1c(O)c(C/C=C(\C)CCC=C(C)C)c(O)c2c([C@@H](O)CC)cc(=O)oc12 [KAYEASSAMIN A] | 1
CCC(C)C(=O)c1c(O)c(CC=C(C)C)c2oc(=O)cc([C@@H](O)CC)c2c1O (stereo not given in full) [KAYEASSAMIN F] | 2
CCCC(=O)c1c(O)c(CC=C(C)C)c2oc(=O)cc([C@@H](O)CC)c2c1O [KAYEASSAMIN E] | 1
COc1cc(C[C@H]2C(=O)OC[C@@H]2Cc2ccc(OC)c(OC)c2)ccc1O [ARCTIGENIN] | 1
CCCC(=O)c1c2c(c3oc(=O)cc(CCC)c3c1O)CC(C(C)(C)O)O2 (stereo not given) | 64
CC[C@H](O)c1cc(=O)oc2c(C(=O)CC(C)C)c(O)c3c(c12)OC(C)(C)C=C3 | 32
CCCC(=O)c1c(O)c(CC=C(C)C)c2oc(=O)cc(CCC)c2c1O | 2
CC[C@H](O)c1cc(=O)oc2c(C/C=C(\C)CCC=C(C)C)c(O)c(C(=O)CC(C)C)c(O)c12 [KAYEASSAMIN D] | 1
CC(C)CC(=O)c1c2c(c3oc(=O)cc(-c4ccccc4)c3c1O)C=CC(C)(C)O2 [MAMMEIGIN] | 32
CCCC(=O)c1c(O)c(CC=C(C)C)c2oc(=O)cc(-c3ccccc3)c2c1O [MAMMEA A/AC] | 16
CCCC(=O)c1c2c(c3oc(=O)cc(-c4ccccc4)c3c1O)C=CC(C)(C)O2 | >256
CCCC(=O)c1c(O)c(C/C=C(\C)CCC=C(C)C)c2oc(=O)cc([C@@H](O)CC)c2c1O [KAYEASSAMIN B] | 1
CCC(C)C(=O)c1c(O)c(C/C=C(\C)CCC=C(C)C)c2oc(=O)cc([C@@H](O)CC)c2c1O (stereo not given in full) [KAYEASSAMIN C] | 4
CCCC(=O)c1c(O)c(CC=C(C)C)c(O)c2c(-c3ccccc3)cc(=O)oc12 | 8
CCCC(=O)c1c(O)c(CC=C(C)C)c2oc(=O)cc3c2c1OC(C)C3 (stereo not given) [KAYEASSAMIN H] | 64
CC[C@H](O)c1cc(=O)oc2c(CC=C(C)C)c(O)c(C(=O)CC(C)C)c(O)c12 [KAYEASSAMIN G] | 1
CCCC(=O)c1c(O)c2c(c3c([C@@H](O)CC)cc(=O)oc13)OC(C)(CCC=C(C)C)C=C2 (stereo not given in full) [KAYEASSAMIN I] | 64
